Values after ≈ are worked out from the molar mass of the structure shown.
Assays:
Trypanosoma cruzi [1] = assay: Anti parasitic activity against Trypanosoma cruzi; type: functional; settings: read-out: ED50 (the source's name)
Outline: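 In vitro test against intracellular amastigotes of T. cruzi grown in murine macrophages.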

[2] = molecular target: T1, Glutathione reductase, mitochondrial (Homo sapiens, UniProt P00390); assay: Inhibitory concentration against human Glutathione reductase was determined
T1 sequence (P00390 whole entry): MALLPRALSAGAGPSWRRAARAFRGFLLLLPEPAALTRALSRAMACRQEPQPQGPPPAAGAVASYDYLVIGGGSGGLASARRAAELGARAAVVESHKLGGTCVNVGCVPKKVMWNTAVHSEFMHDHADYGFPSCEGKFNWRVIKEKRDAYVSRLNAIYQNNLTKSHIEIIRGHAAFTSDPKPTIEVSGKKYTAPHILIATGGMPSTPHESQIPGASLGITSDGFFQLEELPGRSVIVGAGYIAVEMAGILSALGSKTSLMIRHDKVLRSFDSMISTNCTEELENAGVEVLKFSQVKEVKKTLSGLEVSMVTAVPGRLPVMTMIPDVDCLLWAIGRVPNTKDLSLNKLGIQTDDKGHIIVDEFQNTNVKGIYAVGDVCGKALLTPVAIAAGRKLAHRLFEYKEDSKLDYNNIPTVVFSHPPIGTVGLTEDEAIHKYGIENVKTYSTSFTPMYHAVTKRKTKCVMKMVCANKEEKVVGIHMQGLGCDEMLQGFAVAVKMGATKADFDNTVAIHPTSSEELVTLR
Outline: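 Human glutathione reductase purified from erythrocytes (42.3 mU) was run spectrophotometrically at 25 °C in 40 mM HEPES pH 7.5 with 1 mM EDTA and NADPH. It was preincubated with NADPH for 10 min, inhibitor was added at varying concentrations in DMSO (1% v/v final), and glutathione disulfide was then added.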

Trypanothione reductase = Trypanothione reductase (Trypanosoma cruzi, UniProt P28593); assay: Inhibitory concentration against trypanothione reductase was determined
Outline: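 Recombinant T. cruzi trypanothione reductase (128 mU) was followed spectrophotometrically at 25 °C in 40 mM HEPES pH 7.5 with 1 mM EDTA and NADPH. Enzyme and NADPH were preincubated for 10 min at 25 °C, inhibitor was added at varying concentrations in DMSO (1% v/v final), and the reaction was started with Try[SH]2.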

[3] = Ratio of Inhibitory activity against glutathione reductase and inhibitory activity against trypanothione reductase was determined
Leishmania donovani = assay: Anti parasitic activity against Leishmania donovani (cultured in murine macrophages); type: functional; settings: for EC50: read-out: ED50 (the source's name)
KB = assay: Toxicity of the quinacrine derivatives was determined against the KB cell line in comparison to podophyllotoxin; type: functional; settings: Homo sapiens, read-out: ED50 (the source's name)
Plasmodium falciparum [4] = assay: Antiparasitic activity for Plasmodium falciparum 3D7; type: functional; settings: read-out: ED50 (the source's name)
Outline: (§1)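 Growth of P. falciparum in human red blood cells was measured by [³H]-hypoxanthine incorporation over 48 h. 3D7 is the chloroquine-sensitive strain and K1 the chloroquine-resistant strain.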

Plasmodium falciparum [5] = assay: Anti parasitic activity for Plasmodium falciparum K1; type: functional; settings: read-out: ED50 (the source's name); outline: as §1
Trypanosoma cruzi [6] = assay: Anti parasitic activity against Trypanosoma cruzi (cultured in murine macrophages); type: functional; settings: read-out: ED50 (the source's name)
Trypanosoma brucei = assay: Anti parasitic activity against Trypanosoma brucei; type: functional; settings: read-out: ED50 (the source's name)

Trypanothione reductase, sequence (P28593 whole entry): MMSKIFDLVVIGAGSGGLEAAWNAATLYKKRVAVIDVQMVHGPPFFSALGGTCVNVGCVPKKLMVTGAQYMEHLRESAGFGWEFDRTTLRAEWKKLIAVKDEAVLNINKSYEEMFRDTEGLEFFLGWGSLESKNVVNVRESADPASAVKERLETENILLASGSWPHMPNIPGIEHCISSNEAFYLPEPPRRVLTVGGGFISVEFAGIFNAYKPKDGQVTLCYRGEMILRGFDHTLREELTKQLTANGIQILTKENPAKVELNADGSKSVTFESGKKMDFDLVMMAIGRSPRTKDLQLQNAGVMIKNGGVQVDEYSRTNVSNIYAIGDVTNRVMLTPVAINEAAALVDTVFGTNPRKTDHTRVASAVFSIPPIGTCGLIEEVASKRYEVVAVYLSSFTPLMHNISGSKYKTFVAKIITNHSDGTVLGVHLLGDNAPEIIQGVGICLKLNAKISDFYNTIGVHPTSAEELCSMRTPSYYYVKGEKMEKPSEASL

| Compound | EC50 (Trypanosoma cruzi [1]) [mg/L] | IC50 [2] [µM] | IC50 (Trypanothione reductase) [µM] | Selectivity [3] | EC50 (Leishmania donovani) [mg/L] | EC50 (KB) [mg/L] | EC50 (Plasmodium falciparum [4]) [mg/L] | EC50 (Plasmodium falciparum [5]) [mg/L] | EC50 (Trypanosoma cruzi [6]) [mg/L] | EC50 (Trypanosoma brucei) [mg/L] | ED50 (Leishmania donovani) [mg/L] |
| --- | --- | --- | --- | --- | --- | --- | --- | --- | --- | --- | --- |
| c1ccc2[nH]cnc2c1 [BENZIMIDAZOLE] | 12.4 (≈ 105 µM) |  |  |  |  |  |  |  |  |  |  |
| CCN(CC)CCCC(C)Nc1c2ccc(Cl)cc2nc2ccc(OC)cc12 (stereo unspecified) [QUINACRINE] |  | > 1000 | 133 | > 7.5 |  |  |  |  |  |  |  |
| COc1ccc2nc3cc(Cl)ccc3c(NCCCNC(=O)NCc3ccccc3)c2c1 |  | 44.7 | 13.1 | 3.4 | 1.9 (≈ 4.23 µM) | 0.7 (≈ 1.56 µM) | 0.0005 (≈ 0.00111 µM) | 0.015 (≈ 0.0334 µM) | 22 (≈ 49 µM) | 0.083 (≈ 0.185 µM) |  |
| N=C(N)c1ccc(OCCCCCOc2ccc(C(=N)N)cc2)cc1 [PENTAMIDINE] |  |  |  |  |  |  |  |  |  | 0.0002 (≈ 0.000587 µM) |  |
| COc1ccc2nc3cc(Cl)ccc3c(NCCNC(=O)NCc3ccccc3)c2c1 |  | 27.2 | 19.3 | 1.4 | 10.7 (≈ 24.6 µM) | 4.1 (≈ 9.43 µM) | 0.069 (≈ 0.159 µM) |  | > 30 | 0.42 (≈ 0.966 µM) |  |
| COc1cc([C@@H]2c3cc4c(cc3[C@H](O)[C@H]3COC(=O)[C@H]23)OCO4)cc(OC)c1OC [PODOFILOX] |  |  |  |  |  | 0.008 (≈ 0.0193 µM) |  |  |  |  |  |
| COc1ccc2nc3cc(Cl)ccc3c(NCCNS(=O)(=O)c3ccc4ccccc4c3)c2c1 |  | 9.9 | 5.9 | 1.7 | 5.8 (≈ 11.8 µM) | 2.7 (≈ 5.49 µM) | 0.025 (≈ 0.0508 µM) |  | > 30 | 0.47 (≈ 0.955 µM) |  |
| COc1ccc2nc3cc(Cl)ccc3c(NCCCCCCNC(=O)NCc3ccccc3)c2c1 |  | 17.1 | 11.4 | 1.5 | 5.8 (≈ 11.8 µM) | 4.3 (≈ 8.76 µM) | 0.14 (≈ 0.285 µM) |  | 6.8 (≈ 13.8 µM) | 0.46 (≈ 0.937 µM) |  |
| CCN(CC)CCCC(C)Nc1ccnc2cc(Cl)ccc12 (stereo unspecified) [CHLOROQUINE] |  |  |  |  |  |  | 0.002 (≈ 0.00625 µM) | 0.15 (≈ 0.469 µM) |  |  |  |
| COc1ccc2nc3cc(Cl)ccc3c(NCCCNS(=O)(=O)c3ccc4ccccc4c3)c2c1 |  | 27.2 | 3.3 | 8.2 | 1.9 (≈ 3.75 µM) | 0.4 (≈ 0.79 µM) | 0.01 (≈ 0.0198 µM) |  | 23.9 (≈ 47.2 µM) | 0.078 (≈ 0.154 µM) |  |
| COc1ccc2nc3cc(Cl)ccc3c(NCCCCNS(=O)(=O)c3ccc4ccccc4c3)c2c1 |  | 13.9 | 5 | 2.8 | 3.3 (≈ 6.35 µM) | 0.4 (≈ 0.769 µM) | 0.033 (≈ 0.0635 µM) |  | > 30 | 0.12 (≈ 0.231 µM) |  |
| COc1ccc2nc3cc(Cl)ccc3c(NCCCCNC(=O)NCc3ccccc3)c2c1 |  | 55.8 | 15.5 | 3.6 | 1.9 (≈ 4.1 µM) | 0.8 (≈ 1.73 µM) | 0.0013 (≈ 0.00281 µM) |  | < 1 | 0.043 (≈ 0.0929 µM) |  |
| Pentostam |  |  |  |  |  |  |  |  |  |  | 8.9 |

Reference: ChEMBL document CHEMBL1133983, “Antiprotozoal and cytotoxicity evaluation of sulfonamide and urea analogues of quinacrine” (Bioorg Med Chem Lett, 2001)
